Results reported in ChEMBL document CHEMBL2146441, “2,6-Disubstituted imidazo[2,1-b][1,3,4]thiadiazoles: search for anticancer agents” (2012).

Key:
Type in all cases: functional
OVCAR-3 [1] = assay: Cytotoxicity against human OVCAR3 cells assessed as cell growth at 10^-5 M after 48 hrs by SRB assay; conditions: OVCAR-3, 48 h, read-out: Activity
OVCAR-4 = assay: Cytotoxicity against human OVCAR4 cells assessed as cell growth at 10^-5 M after 48 hrs by SRB assay; conditions: OVCAR-4, 48 h, read-out: Activity
UACC-257 = assay: Growth inhibition of human UACC257 cells after 48 hrs by SRB assay; conditions: UACC-257, 48 h; for CC50: read-out: LC50 (the source's name)
Outline: (§1)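 Adherent NCI-60 lines grown in RPMI 1640 with 5% FBS, seeded at 5000–40,000 cells/well, and preincubated 24 h at 37 °C, 5% CO2. Compound, stocked in DMSO, given either once at 10^-5 M or at five 10-fold dilutions for 48 h. Cells fixed with cold TCA (final 10%), stained with 0.4% SRB, and read at 515 nm. GI50 taken as 50% reduction in net protein increase versus time-zero and control plates.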

CAKI-1 = assay: Growth inhibition of human Caki1 cells after 48 hrs by SRB assay; conditions: CAKI-1, 48 h
Outline: (§2)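 Same 48 h NCI-60 five-dose SRB protocol. Adherent lines were fixed with cold TCA at 10% final; suspension lines such as CCRF-CEM were fixed with 16% final TCA. Stain was 0.4% SRB in 1% acetic acid for 10 min, solubilized in 10 mM Tris base and read at 515 nm. GI50 came from log concentration–growth curves, solving [(Ti−Tz)/(C−Tz)]×100 = 50.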

SN12C = assay: Growth inhibition of human SN12C cells after 48 hrs by SRB assay; conditions: for CC50: read-out: LC50 (the source's name); outline: as §1
PC-3 [2] = assay: Growth inhibition of human PC3 cells after 48 hrs by SRB assay; conditions: PC-3, 48 h; for CC50: read-out: LC50 (the source's name); outline: as §1
T47D = assay: Cytotoxicity against human T47D cells assessed as cell growth at 10^-5 M after 48 hrs by SRB assay; conditions: read-out: Activity
A549 [3] = assay: Cytotoxicity against human A549 cells assessed as cell growth at 10^-7 M after 48 hrs by SRB assay; conditions: A549, 48 h, read-out: Activity
Outline: (§3)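 NCI-60 screen: lines kept in RPMI 1640 with 5% FBS, seeded at 5000–40,000 cells/well by doubling time, preincubated 24 h at 37 °C in 5% CO2. Time-zero plates TCA-fixed at drug addition. DMSO stocks diluted in medium, 48 h exposure. Fixation in cold TCA (final 10% adherent, 16% suspension), 0.4% SRB stain, solubilised in 10 mM Tris base, A515. Percent growth computed against control and time-zero.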

EKVX = assay: Cytotoxicity against human EKVX cells assessed as cell growth at 10^-7 M after 48 hrs by SRB assay; conditions: read-out: Activity; outline: as §3
M14 = assay: Cytotoxicity against human M14 cells assessed as cell growth at 10^-7 M after 48 hrs by SRB assay; conditions: M14, 48 h, read-out: Activity
SNB-75 = assay: Cytotoxicity against human SNB75 cells assessed as cell growth at 10^-4 M after 48 hrs by SRB assay; conditions: SNB-75, 48 h, read-out: Activity
OVCAR-3 [4] = assay: Cytotoxicity against human OVCAR3 cells assessed as cell growth at 10^-4 M after 48 hrs by SRB assay; conditions: OVCAR-3, 48 h, read-out: Activity
TK-10 [5] = assay: Cytotoxicity against human TK10 cells assessed as cell growth at 10^-4 M after 48 hrs by SRB assay; conditions: TK-10, 48 h, read-out: Activity
PC-3 [6] = assay: Cytotoxicity against human PC3 cells assessed as cell growth at 10^-4 M after 48 hrs by SRB assay; conditions: PC-3, 48 h, read-out: Activity
TK-10 [7] = assay: Cytotoxicity against human TK10 cells assessed as cell growth at 10^-7 M after 48 hrs by SRB assay; conditions: TK-10, 48 h, read-out: Activity
SW-620 = assay: Cytotoxicity against human SW620 cells assessed as cell growth at 10^-8 M after 48 hrs by SRB assay; conditions: SW-620, 48 h, read-out: Activity
LOX IMVI = assay: Cytotoxicity against human LOXIMVI cells assessed as cell growth at 10^-8 M after 48 hrs by SRB assay; conditions: read-out: Activity
DU-145 = assay: Cytotoxicity against human DU145 cells assessed as cell growth at 10^-8 M after 48 hrs by SRB assay; conditions: DU-145, 48 h, read-out: Activity; outline: as §3
BT-549 = assay: Cytotoxicity against human BT549 cells assessed as cell growth at 10^-8 M after 48 hrs by SRB assay; conditions: BT-549, 48 h, read-out: Activity; outline: as §3
A549 [8] = assay: Cytotoxicity against human A549 cells assessed as cell growth at 10^-6 M after 48 hrs by SRB assay; conditions: A549, 48 h, read-out: Activity; outline: as §3
NCI-H226 = assay: Cytotoxicity against human NCI-H226 cells assessed as cell growth at 10^-6 M after 48 hrs by SRB assay; conditions: NCI-H226, 48 h, read-out: Activity
SF-295 = assay: Cytotoxicity against human SF295 cells assessed as cell growth at 10^-6 M after 48 hrs by SRB assay; conditions: SF-295, 48 h, read-out: Activity
Malme-3M = assay: Cytotoxicity against human MALME-3M cells assessed as cell growth at 10^-6 M after 48 hrs by SRB assay; conditions: read-out: Activity
MDA-MB-435 = assay: Cytotoxicity against human MDA-MB-435 cells assessed as cell growth at 10^-6 M after 48 hrs by SRB assay; conditions: MDA-MB-435, 48 h, read-out: Activity
SK-MEL-2 = assay: Cytotoxicity against human SK-MEL-2 cells assessed as cell growth at 10^-6 M after 48 hrs by SRB assay; conditions: SK-MEL-2, 48 h, read-out: Activity
A498 = assay: Cytotoxicity against human A498 cells assessed as cell growth at 10^-6 M after 48 hrs by SRB assay; conditions: A498, 48 h, read-out: Activity; outline: as §3
CCRF-CEM = assay: Growth inhibition of human CCRF-CEM cells after 48 hrs by SRB assay; conditions: for CC50: read-out: LC50 (the source's name); outline: as §2
A549 [9] = assay: Growth inhibition of human A549 cells after 48 hrs by SRB assay; conditions: A549, 48 h; for CC50: read-out: LC50 (the source's name); outline: as §2
[10] = Cytotoxicity against human Hs 578T cells assessed as cell growth at 10^-6 M after 48 hrs by SRB assay; conditions: read-out: Activity
Outline: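 NCI-60 five-dose screen. Cells were grown in RPMI 1640 with 5% FBS and seeded at 5000–40,000 cells/well according to doubling time. They were pre-incubated 24 h at 37 °C in 5% CO₂, and time-zero (Tz) plates were TCA-fixed at drug addition. Five 10-fold dilutions of DMSO stock were applied for 48 h. Read-out was SRB staining, 515 nm absorbance, with percent growth calculated versus Tz and untreated control.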

COc1ccc(-c2nn3cc(-c4ccc(O)cc4O)nc3s2)cc1
growth at 10 µM (OVCAR-3 [1]): -7% | growth at 10 µM (OVCAR-4): -60% | GI50 (UACC-257): 4.98 µM | TGI (UACC-257): 76.4 µM | CC50 (UACC-257): > 100 µM | GI50 (CAKI-1): 2.07 µM | LC50 (50% lethal concentration) (CAKI-1): > 100 µM | TGI (CAKI-1): 28.9 µM | GI50 (SN12C): 2.58 µM | TGI (SN12C): > 100 µM | CC50 (SN12C): > 100 µM | GI50 (PC-3 [2]): 1.95 µM | TGI (PC-3 [2]): > 100 µM | CC50 (PC-3 [2]): > 100 µM | growth at 10 µM (T47D): -29% | growth at 0.1 µM (A549 [3]): 99% | growth at 0.1 µM (EKVX): 92% | growth at 0.1 µM (M14): 96% | growth at 100 µM (SNB-75): -37% | growth at 100 µM (OVCAR-3 [4]): -14% | growth at 100 µM (TK-10 [5]): -21% | growth at 100 µM (PC-3 [6]): 1% | growth at 0.1 µM (TK-10 [7]): 105% | growth at 0.01 µM (SW-620): 97% | growth at 0.01 µM (LOX IMVI): 101% | growth at 0.01 µM (DU-145): 106% | growth at 0.01 µM (BT-549): 94% | growth at 1 µM (A549 [8]): 86% | growth at 1 µM (NCI-H226): 61% | growth at 1 µM (SF-295): 74% | growth at 1 µM (Malme-3M): 61% | growth at 1 µM (MDA-MB-435): 76% | growth at 1 µM (SK-MEL-2): 85% | growth at 1 µM (A498): 34% | GI50 (CCRF-CEM): 5.08 µM | TGI (CCRF-CEM): > 100 µM | CC50 (CCRF-CEM): > 100 µM | GI50 (A549 [9]): 2.69 µM | TGI (A549 [9]): > 100 µM | CC50 (A549 [9]): > 100 µM | growth at 1 µM [10]: 71%

COc1ccc(-c2nn3cc(-c4cccc(N)c4)nc3s2)cc1
growth at 10 µM (OVCAR-3 [1]): 19% | growth at 10 µM (OVCAR-4): 7% | GI50 (UACC-257): 17.3 µM | TGI (UACC-257): > 100 µM | CC50 (UACC-257): > 100 µM | GI50 (CAKI-1): 0.743 µM | LC50 (50% lethal concentration) (CAKI-1): > 100 µM | TGI (CAKI-1): 10.9 µM | GI50 (SN12C): 4.18 µM | TGI (SN12C): > 100 µM | CC50 (SN12C): > 100 µM | GI50 (PC-3 [2]): 1.2 µM | TGI (PC-3 [2]): 20.8 µM | CC50 (PC-3 [2]): > 100 µM | growth at 10 µM (T47D): 7% | growth at 0.1 µM (A549 [3]): 106% | growth at 0.1 µM (EKVX): 72% | growth at 0.1 µM (M14): 101% | growth at 100 µM (SNB-75): -49% | growth at 100 µM (OVCAR-3 [4]): -74% | growth at 100 µM (TK-10 [5]): -30% | growth at 100 µM (PC-3 [6]): -22% | growth at 0.1 µM (TK-10 [7]): 135% | growth at 0.01 µM (SW-620): 95% | growth at 0.01 µM (LOX IMVI): 94% | growth at 0.01 µM (DU-145): 101% | growth at 0.01 µM (BT-549): 102% | growth at 1 µM (A549 [8]): 95% | growth at 1 µM (NCI-H226): 58% | growth at 1 µM (SF-295): 72% | growth at 1 µM (Malme-3M): 71% | growth at 1 µM (MDA-MB-435): 77% | growth at 1 µM (SK-MEL-2): 79% | growth at 1 µM (A498): 53% | GI50 (CCRF-CEM): 1.77 µM | TGI (CCRF-CEM): > 100 µM | CC50 (CCRF-CEM): > 100 µM | GI50 (A549 [9]): 5.84 µM | TGI (A549 [9]): 27.5 µM | CC50 (A549 [9]): > 100 µM | growth at 1 µM [10]: 76%
